Measured values: ChEMBL document CHEMBL1132961 (J Med Chem, 2000)

Tests used:
[1] = Concentration which elicits cytotoxicity in 50% of uninfected human lymphocyte derived CEM cells; type: cell-based, CCRF-CEM; details: uninfected CCRF-CEM cells, read-out: TC50 (the source's name)
Procedure, shortened: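 Cytotoxicity measured in uninfected human lymphocyte-derived CEM cells by XTT protocol.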

[2] = molecular target: T1, Human immunodeficiency virus type 1 protease (Human immunodeficiency virus 1, UniProt Q72874); assay: Activity of potent nonpeptidic inhibitor against protease
Procedure, shortened: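 Incubated with 40 µM His-Lys-Ala-Arg-Val-Leu-(p-NO₂-Phe)-Glu-Ala-Nle-Ser-NH₂ in 1.0% DMSO, pH 6.2 MES buffer (DTT, NaCl, EDTA, PEG 8000) for 60 min at 37 °C, then TFA quench. Substrate and product separated by reverse-phase HPLC, read at 220 nm. % control = conversion with inhibitor / conversion without × 100; IC50 derived.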

[3] = system: Human immunodeficiency virus 1; assay: Effective concentration at which 50% of the HIV-IIIB-infected human lymphocyte-derived CEM cells protected from HIV-1 infection; details: Human immunodeficiency virus 1, CCRF-CEM
[4] = Tested for maximum plasma concentration in mice; type: ADME, organism-based; details: mouse
Procedure, shortened: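 Mice dosed orally by gavage at 25 mg/kg. Vehicle was usually 20% 0.1 N NaOH/80% 0.5% methylcellulose, and in two cases 20% 0.1 N NaOH/80% PEG 400. Plasma Cmax and AUC measured; AUC not determined where Cmax was too low.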

[5] = molecular target: T1, Human immunodeficiency virus type 1 protease; assay: Tested for binding affinity against HIV protease

IC50 [2] [µM]	EC50 [3] [µM]	Cmax [4] [µM]	Ki [5] [µM]	Compound	CC50 [1] [µM]
0.0041	2.2	–	–	Cc1cc(SC2=C(O)OC(CCc3ccc(N)cc3)(C(C)C)CC2=O)c(C(C)(C)C)cc1OS(=O)(=O)c1cccnc1 (stereo not drawn)	66
0.0091	0.5	2	–	Cc1cc(SC2=C(O)OC(CCc3ccccc3)(C(C)C)CC2=O)c(C(C)(C)C)cc1NS(=O)(=O)c1ccc(C#N)cc1 (stereo not drawn)	66
0.0086	2.5	–	–	Cc1cc(SC2=C(O)OC(CCc3ccc(O)cc3)(C3CCCC3)CC2=O)c(C(C)(C)C)cc1NS(=O)(=O)c1ccccc1 (stereo not drawn)	67
0.003	0.7	1.14	–	Cc1cc(SC2=C(O)OC(CCc3ccccc3)(C(C)C)CC2=O)c(C(C)(C)C)cc1NS(=O)(=O)c1ccccn1 (stereo not drawn)	67
0.0022	1.6	–	0.00041	Cc1cc(SC2=C(O)OC(CCc3ccc(O)cc3)(C(C)C)CC2=O)c(C(C)(C)C)cc1NS(=O)(=O)c1ccc(C#N)cc1 (stereo not drawn)	85
0.005	0.7	–	–	Cc1cc(SC2=C(O)OC(CCc3ccc(O)cc3)(C(C)C)CC2=O)c(C(C)(C)C)cc1OS(=O)(=O)c1ccccn1 (stereo not drawn)	84
0.0026	4.1	–	–	Cc1cc(SC2=C(O)OC(CCc3ccc(O)cc3)(C(C)C)CC2=O)c(C(C)(C)C)cc1NS(=O)(=O)c1ccccn1 (stereo not drawn)	> 100
–	1.6	–	0.00083	Cc1cc(SC2=C(O)OC(CCc3ccccc3)(C(C)C)CC2=O)c(C(C)(C)C)cc1NS(C)(=O)=O (stereo not drawn)	> 100
0.0063	5.6	–	–	Cc1cc(SC2=C(O)OC(C)(CCc3ccc(O)cc3)CC2=O)c(C(C)(C)C)cc1NS(=O)(=O)c1ccc(-c2cccs2)cc1 (stereo not drawn)	> 100
0.0019	4.2	–	–	Cc1cc(SC2=C(O)OC(CCc3ccccc3)(C(C)C)CC2=O)c(C(C)(C)C)cc1NS(=O)(=O)Cn1ccnc1 (stereo not drawn)	> 100
0.0037	5.6	–	–	Cc1cc(SC2=C(O)OC(C)(CCc3ccc(O)cc3)CC2=O)c(C(C)(C)C)cc1NS(=O)(=O)c1ccc(F)cc1 (stereo not drawn)	93
0.021	2.6	–	–	Cc1cc(SC2=C(O)OC(CCc3ccc(O)cc3)(C3CCCCC3)CC2=O)c(C(C)(C)C)cc1OS(=O)(=O)c1ccc(C#N)cc1 (stereo not drawn)	29
0.0019	58	–	–	Cc1cc(SC2=C(O)OC(C)(CCc3ccc(O)cc3)CC2=O)c(C(C)(C)C)cc1NS(=O)(=O)Cn1ccnc1 (stereo not drawn)	> 100
0.0041	1.8	–	–	Cc1cc(SC2=C(O)OC(CCc3ccc(O)cc3)(C(C)C)CC2=O)c(C(C)(C)C)cc1NS(=O)(=O)c1ccc(F)cc1 (stereo not drawn)	66
–	1.8	–	0.0011	Cc1cc(SC2=C(O)OC(CCc3ccccc3)(C(C)C)CC2=O)c(C(C)(C)C)cc1O (stereo not drawn)	66
0.0035	1.6	0.63	–	Cc1cc(SC2=C(O)OC(CCc3ccc(O)cc3)(C(C)C)CC2=O)c(C(C)(C)C)cc1OS(=O)(=O)c1cccnc1 (stereo not drawn)	76
0.0183	1.1	–	–	Cc1cc(SC2=C(O)OC(CCc3ccc(O)cc3)(C(C)C)CC2=O)c(C(C)(C)C)cc1NS(=O)(=O)c1ccc(C(F)(F)F)cc1 (stereo not drawn)	66
0.0017	3.3	–	–	CCNS(=O)(=O)Nc1cc(C(C)(C)C)c(SC2=C(O)OC(CCc3ccc(O)cc3)(C(C)C)CC2=O)cc1C (stereo not drawn)	> 100

IC50 [2] [µM]	EC50 [3] [µM]	Cmax [4] [µM]	Ki [5] [µM]	Compound	CC50 [1] [µM]
0.0098	12	–	–	Cc1cc(SC2=C(O)OC(C)(CCc3ccc(O)cc3)CC2=O)c(C(C)(C)C)cc1OS(=O)(=O)c1ccccc1 (stereo not drawn)	82
–	1.8	–	0.00039	Cc1cc(SC2=C(O)O[C@](CCc3ccc(O)cc3)(C(C)C)CC2=O)c(C(C)(C)C)cc1NS(=O)(=O)c1ccc(C(F)(F)F)cn1	66
–	1.5	–	0.0014	Cc1cc(SC2=C(O)OC(CCc3ccccc3)(C(C)C)CC2=O)c(C(C)(C)C)cc1NS(=O)(=O)c1cccc(C#N)c1 (stereo not drawn)	66
0.0018	1.4	–	0.00053	Cc1cc(SC2=C(O)OC(CCc3ccc(O)cc3)(C(C)C)CC2=O)c(C(C)(C)C)cc1NS(=O)(=O)c1ccccc1 (stereo not drawn)	74
–	18	–	0.00954	Cc1cc(SC2=C(O)O[C@@](CCc3ccc(O)cc3)(C(C)C)CC2=O)c(C(C)(C)C)cc1NS(=O)(=O)c1ccc(C(F)(F)F)cn1	66
–	5.9	–	0.0064	Cc1cc(SC2=C(O)O[C@@](CCc3ccccc3)(C(C)C)CC2=O)c(C(C)(C)C)cc1NS(=O)(=O)c1ccc(C(F)(F)F)cn1	66
0.0104	1.6	–	–	Cc1cc(SC2=C(O)OC(CCc3ccc(O)cc3)(C(C)C)CC2=O)c(C(C)(C)C)cc1OS(=O)(=O)c1ccccc1 (stereo not drawn)	66
–	5.3	–	0.00021	Cc1cc(SC2=C(O)OC(CCc3ccc(O)cc3)(C(C)C)CC2=O)c(C(C)(C)C)cc1NS(=O)(=O)c1cccc(C#N)c1 (stereo not drawn)	> 100
0.0097	19	–	–	Cc1cc(SC2=C(O)OC(C)(CCc3ccc(O)cc3)CC2=O)c(C(C)(C)C)cc1NS(C)(=O)=O (stereo not drawn)	> 100
0.0096	0.8	–	–	Cc1cc(SC2=C(O)OC(CCc3ccc(O)cc3)(C(C)C)CC2=O)c(C(C)(C)C)cc1OS(=O)(=O)c1ccc(F)cc1 (stereo not drawn)	66
–	1.1	–	0.0007	Cc1cc(SC2=C(O)OC(CCc3ccccc3)(C(C)C)CC2=O)c(C(C)(C)C)cc1OS(=O)(=O)c1ccc(C#N)cc1 (stereo not drawn)	25
0.0067	1.4	–	–	Cc1cc(SC2=C(O)OC(CCc3ccccc3)(C(C)C)CC2=O)c(C(C)(C)C)cc1OS(=O)(=O)c1ccccn1 (stereo not drawn)	65
0.0036	1.7	–	–	Cc1cc(SC2=C(O)OC(CCc3ccc(O)cc3)(C(C)C)CC2=O)c(C(C)(C)C)cc1NS(=O)(=O)N(C)C (stereo not drawn)	> 100
0.0087	1.8	–	–	Cc1cc(SC2=C(O)OC(CCc3ccc(O)cc3)(C(C)C)CC2=O)c(C(C)(C)C)cc1NS(=O)(=O)c1cccs1 (stereo not drawn)	> 100
0.131	> 59	–	–	Cc1cc(SC2=C(O)OC(CCc3ccc(O)cc3)(C3CCCCC3)CC2=O)c(C(C)(C)C)cc1OS(=O)(=O)c1ccccc1 (stereo not drawn)	59
0.029	9.5	–	–	Cc1cc(SC2=C(O)OC(CCc3ccc(O)cc3)(C3CCCCC3)CC2=O)c(C(C)(C)C)cc1OS(=O)(=O)c1ccc(F)cc1 (stereo not drawn)	66
–	0.8	0.62	–	CCNS(=O)(=O)Oc1cc(C(C)(C)C)c(SC2=C(O)OC(CCc3ccccc3)(C(C)C)CC2=O)cc1C (stereo not drawn)	67

Compound	IC50 [2] [µM]	EC50 [3] [µM]	Cmax [4] [µM]	Ki [5] [µM]	CC50 [1] [µM]
Cc1cc(SC2=C(O)OC(CCc3ccccc3)(C(C)C)CC2=O)c(C(C)(C)C)cc1N (stereo not drawn)	0.0036	1.9	–	–	69
